This is an account of results in ChEMBL document CHEMBL3792340, “Novel benzylidenephenylpyrrolizinones with pleiotropic activities potentially useful in Alzheimer's disease treatment” (Eur J Med Chem, 2016).

A short description of data set [1]: Permeability of the compound at 100 uM at pH 7.4 after 4 hrs by PAMPA-BBB assay. (The PAMPA barrier holds no transporters, so it reflects passive diffusion.)
A short description of data set [2]: Metal chelating activity of the compound assessed as formation of copper complex at 50 uM after 10 mins by UV-visible spectroscopy. The format is physicochemical. The procedure, abridged: (§1)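 Compound in methanol (from 50 mM DMSO stock) at 50 μM mixed with equimolar CuCl2 or FeCl2, 10 min at room temperature; spectra scanned 230–600 nm at 298 K. Difference spectra obtained by subtracting the metal-alone spectrum from the mixture spectrum.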

The target in data set [3] is Amyloid-beta precursor protein (Homo sapiens) (UniProt P05067). The experiment in a line: Inhibition of Amyloid beta (1 to 42) (unknown origin) self aggregation at 10 uM measured every 5 mins with shake for 15 secs by ThT fluorescence assay relative to control. An outline of the steps:
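Aβ1-42 (85 μL at 250 μg/mL) with thioflavin T (10 μL at 2 mM) and compound (1 μL of 1 mM) in 100 μL kit buffer; control without compound plus blanks. Fluorescence at 37 °C every 5 min, 15 s shaking between reads, Ex/Em 440/484 nm. Inhibition = 100 − (IFi/IFo×100).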

A short description of data set [4]: Metal chelating activity of the compound assessed as formation of iron complex at 50 uM after 10 mins by UV-visible spectroscopy. Type of data set: physicochemical. An outline of the steps: as §1
A short description of data set [5]: Antioxidant activity assessed as DPPH radical scavenging activity after 30 mins by microplate reader method. The format is physicochemical. The procedure, abridged:
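Compounds diluted from DMSO stock into absolute ethanol, incubated with 100 μM DPPH for 30 min at room temperature in the dark; absorbance at 517 nm. Scavenging % = (Acontrol−Asample)/Acontrol×100 versus vehicle control.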

A short description of data set [6]: Antioxidant activity assessed as nitric oxide radical scavenging activity at 40 uM after 3 hrs by Griess assay. Type of data set: physicochemical. An outline of the steps:
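Sodium nitroprusside (50 mM stock in phosphate buffer pH 7.4) mixed with test compound and phosphate buffer, incubated 3 h at 37.4 °C. Aliquot diluted with Griess reagent, absorbance read after 20 min at 546 nm. Inhibition = (Acontrol−Atest)/Acontrol×100; triplicate.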
On the technique in general: Nitrite, measured by Griess reagent, commonly stands in for NO production.

The nature of data set [7]: Antioxidant activity assessed as FeCl2-induced lipoperoxidation at 40 uM incubated for 2 hrs in dark by ferric thiocyanate method.
Data set [8] in a line: Cytotoxicity against human KB cells assessed as inhibition of cell proliferation at 10^-5 M after 72 hrs by MTS assay relative control. The format is cell-based. An outline of the steps:
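KB nasopharyngeal carcinoma cells in D-MEM with 10% fetal calf serum and antibiotics under 5% CO2; 1000 cells/well, treated 24 h after plating with compounds in DMSO (1% final), exposed 72 h. MTS read at 490 nm; inhibition = (1−OD treated/OD control)×100, triplicate.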
Background: Formazan colour is commonly taken as a measure of viable cells.

Data set [9] in a line: Binding affinity to Cu2+ assessed as dissociation constant after 10 to 60 mins by UV-visible spectra analysis. An outline of the steps:
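In methanol–10 mM Tris pH 7.4 (8:2 v/v), compound 0–200 μM incubated with or without CuCl2 50 μM; scans 230–600 nm after 10 and 60 min. Absorbance difference at each compound's specific wavelength gave complex and free-ligand concentrations using the saturation maximum and stoichiometry from Job plots (total 100 μM, varying mole fraction).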

Data set [10] is described as follows: Half life in 10 mM phosphate buffer at 20 uM at pH 7.4 at 25 degC by UHPLC analysis. Type of data set: physicochemical. The procedure, abridged: (§2)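 20 μM compound (from 10 mM DMSO stock) in 10 mM phosphate buffer pH 7.4, ionic strength 150 mM with KCl, at 25 °C, n=3. Sampled at 6 times over 0 to 5 or 8 h by UHPLC-PDA on a C18 column with water/acetonitrile gradient (0.01% formic acid). Half-life from exponential regression of disappearance versus time.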

The nature of data set [11]: Binding affinity to Cu2+ assessed as association constant after 10 to 60 mins by UV-visible spectra analysis. The procedure, abridged:
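Ligand titration in methanol–10 mM Tris pH 7.4 (8:2, v/v): compound 0 to 200 μM incubated with or without CuCl2 (50 μM), room temperature. Scanned 230–600 nm at 10 and 60 min. Difference spectra (mixture minus compound) read at each compound's specific wavelength give bound complex and free ligand, using stoichiometry from Job plots at 100 μM total.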

Data set [12] is described as follows: Chemical stability in 10 mM phosphate buffer at 20 uM at pH 7.4 at 25 degC after 5 hrs by UHPLC analysis. The conditions noted are these: pH 7.4, 5 h. The format is physicochemical. An outline of the steps:
as §2

Amyloid-beta precursor protein (Homo sapiens), sequence (P05067 whole entry): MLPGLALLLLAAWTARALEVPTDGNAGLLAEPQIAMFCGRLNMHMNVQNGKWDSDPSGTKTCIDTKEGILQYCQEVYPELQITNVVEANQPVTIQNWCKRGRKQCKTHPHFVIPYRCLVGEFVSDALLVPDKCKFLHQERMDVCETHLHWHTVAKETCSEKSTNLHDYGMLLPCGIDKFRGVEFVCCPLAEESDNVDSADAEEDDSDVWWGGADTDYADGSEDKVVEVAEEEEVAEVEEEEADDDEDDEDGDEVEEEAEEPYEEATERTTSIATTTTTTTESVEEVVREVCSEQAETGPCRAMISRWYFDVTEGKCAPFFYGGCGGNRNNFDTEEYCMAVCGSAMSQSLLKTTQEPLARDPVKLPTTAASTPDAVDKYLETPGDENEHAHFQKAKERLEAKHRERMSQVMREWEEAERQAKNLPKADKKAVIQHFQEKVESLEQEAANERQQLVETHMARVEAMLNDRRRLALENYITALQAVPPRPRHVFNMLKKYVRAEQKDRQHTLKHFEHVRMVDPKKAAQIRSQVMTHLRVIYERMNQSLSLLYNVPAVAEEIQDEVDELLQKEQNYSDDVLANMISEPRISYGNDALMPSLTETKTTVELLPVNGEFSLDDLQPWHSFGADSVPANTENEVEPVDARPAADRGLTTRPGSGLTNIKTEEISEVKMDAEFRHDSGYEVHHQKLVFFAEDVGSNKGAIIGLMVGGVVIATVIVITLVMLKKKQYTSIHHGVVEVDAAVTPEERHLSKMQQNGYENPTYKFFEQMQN

Regarding `Cn1c(=O)c2[nH]cnc2n(C)c1=O.O` [THEOPHYLLINE], the “log Pe” value in data set [1] is recorded as less than -6.

`COc1cc(C2/C(=C\c3cc(OC)c(OC)c(OC)c3)C(=O)c3cccn32)ccc1O` (centres undefined): the Activity entry was “Not Active” in data set [2], “Not Active” in [4] and 32.6% in data set [6]. The inhibition (as a rule, the change of the read-out against control, counted positive when it falls) in data set [3] was 23.6%. Besides, the EC50 – broadly, the concentration that produces a half-maximal response – in data set [5] is greater than 250 µM. Also, the peroxidation % in data set [7] was determined as 67.1%.

On to `COc1ccc(C2/C(=C\c3ccc(O)c(OC)c3)C(=O)c3cccn32)cc1O` (centres undefined), for which the Activity entry is “Active” in [2], “Active” in [4] and 55.1% in data set [6]. In data set [3], this compound displayed an inhibition of 12.8%. In [8], the inhibition at 72 h, 10 µM is 29%. Further, the EC50 in [5] was 99.5 µM. The peroxidation % in data set [7] is 56.4%.

`COc1cc(C2/C(=C\c3ccc(OCc4ccccc4)c(OCc4ccccc4)c3)C(=O)c3cccn32)ccc1OCc1ccccc1` (centres undefined) registered an inhibition in data set [3] of 4.2%. Moreover, the inhibition at 72 h, 10 µM in data set [8] worked out at 0%. In addition, in data set [5], the EC50 was greater than 250 µM. Besides, in data set [6], the Activity was 30.7%. Further, in data set [7], the peroxidation % is listed as 92.8%.

`O=c1c(O)c(-c2ccc(O)c(O)c2)oc2cc(O)cc(O)c12` [QUERCETIN]: the Activity in [6] came to 70.7%.

Regarding `COc1ccc(/C=C2/C(=O)c3cccn3C2c2ccc(OC)c(O)c2)cc1O` (centres undefined), the values for the Activity result in [2], in data set [4] and in data set [6] were “Active”, “Active” and 53.7%, respectively. In [3], this compound yielded an inhibition of 8.4%. The inhibition at 72 h, 10 µM in [8] turned out to be 24%. The concentration for a half-maximal effect (EC50) in [5] was greater than 250 µM. The peroxidation % in data set [7] worked out at 71%.

Consider `Cc1c(C)c2c(c(C)c1O)CCC(C)(C(=O)O)O2` (centres undefined) [TROLOX], for which the EC50 in data set [5] came to 18.2 µM.

In the case of `COc1cc(/C=C/C(=O)CC(=O)/C=C/c2ccc(O)c(OC)c2)ccc1O` [CURCUMIN], the figures for the Activity result in data set [2], in data set [4] and in [6] were “Active”, “Active” and 60.4%, respectively. The inhibition at 72 h, 10 µM in [8] was 83%. In addition, the EC50 in [5] amounted to 19.2 µM.

For `COc1ccc(/C=C2/C(=O)c3cccn3C2c2ccc(O)c(OC)c2)cc1O` (centres undefined), the Activity entry in [2] is recorded as “Not Active”; in [4] it was “Not Active”; in data set [6], 57.7%. In addition, the inhibition in data set [3] worked out at 15.9%. In [8], the inhibition at 72 h, 10 µM was 0%. Also, the half-maximal effective concentration (EC50) in data set [5] is greater than 250 µM. For the same compound, in data set [7], the peroxidation % worked out at 58.2%.

For the compound `COc1ccc(C2/C(=C\c3ccc(O)c(O)c3)C(=O)c3cccn32)cc1O` (centres undefined), the Activity entry in data set [2] is “Active”; in data set [4], “Active”; in data set [6], 57.5%. Besides, the Kd (as a rule, the concentration at which binding is half-saturated) in data set [9] came to 70.5 µM. Moreover, in data set [10], the half-life (commonly how long it takes for the measured level to halve) at 20 µM is 11.9 h. Besides, the logKa in data set [11] is 4.15. This compound had an inhibition in [3] of 24.9%. Further, the inhibition at 72 h, 10 µM in [8] came out at 0%. In addition, the 50% effective concentration (EC50) in [5] amounted to 12.8 µM. In addition, in [7], the peroxidation % was determined as 51.3%.

Regarding `COc1cc(/C=C/C(=O)O)ccc1O` [FERULATE], the EC50 in [5] is 43.2 µM. Further, the Activity in data set [6] was found to be 46.4%. For the same compound, the peroxidation % in data set [7] was determined as 47%.

On to `O=C1/C(=C/c2ccc(O)c(O)c2)C(c2ccccc2)n2cccc21` (centres undefined), for which the Activity result in [2] is listed as “Active”; in data set [4], “Active”; in [6], 65.6%. Further, in [9], the Kd was found to be 2.2 µM. Besides, the Stability result in data set [12] was “Stable”. In addition, in data set [11], the logKa turned out to be 5.65. Moreover, in [3], the inhibition was determined as 28.7%. In addition, in data set [8], the inhibition at 72 h, 10 µM came out at 0%. Moreover, the EC50 in data set [5] is 12.6 µM. In addition, in data set [7], the peroxidation % stood at 57%.

In turn, `O=C1/C(=C/c2ccccc2)C(c2ccccc2)n2cccc21` (centres undefined) registered an inhibition in data set [3] of 1.4%. Besides, the inhibition at 72 h, 10 µM in data set [8] worked out at 41%. In addition, the Activity in [6] is given as 34.4%. The peroxidation % in [7] is reported as 55.1%.

Regarding `COc1cc(/C=C2/C(=O)c3cccn3C2c2ccc(O)c(OC)c2)ccc1O` (centres undefined), the Activity entry in data set [2] was “Active”; in data set [4] it was “Active”; in data set [6], 57%. The compound further had an inhibition in [3] of 10.4%. Besides, in [8], the inhibition at 72 h, 10 µM turned out to be 0%. In [5], the concentration for a half-maximal effect (EC50) worked out at 101 µM. Besides, the peroxidation % in [7] is recorded as 48.5%.

For `COc1cc(/C=C2/C(=O)c3cccn3C2c2ccccc2)ccc1O` (centres undefined), the Activity entry in [2] is on record as “Not Active”; in data set [6] it was 51.7%. In data set [3], the inhibition was 14.5%. For the same compound, the inhibition at 72 h, 10 µM in data set [8] stood at 24%. In data set [5], the EC50 is greater than 250 µM. Also, the peroxidation % in data set [7] stood at 67.4%.

On to `COc1cc(C2/C(=C\c3cc(OC)c(O)c(OC)c3)C(=O)c3cccn32)ccc1O` (centres undefined), for which the Activity result in data set [2] is on record as “Not Active”; in data set [4], “Not Active”; in [6] it was 35.3%. The compound further had an inhibition in data set [3] of 30.1%. The inhibition at 72 h, 10 µM in data set [8] worked out at 0%. The EC50 in data set [5] came out at 246 µM. The peroxidation % in data set [7] is listed as 70.4%.

For `COc1cc(C2/C(=C\c3ccc(O)c(O)c3)C(=O)c3cccn32)ccc1O` (centres undefined), the Activity entry is reported as “Active” in data set [2], “Active” in data set [4] and 58% in [6]. For the same compound, the dissociation constant Kd in data set [9] is 22.1 µM. This compound had a half-life at 20 µM in data set [10] of 6.8 h. Further, in data set [11], the logKa stood at 4.65. The compound also returned an inhibition in [3] of 26.1%. Moreover, the inhibition at 72 h, 10 µM in data set [8] was found to be 0%. Further, in [5], the EC50 stood at 12 µM. For the same compound, in data set [7], the peroxidation % was 50.6%.

As for `COc1ccc(/C=C2/C(=O)c3cccn3C2c2ccc(O)c(OC)c2)c(OC)c1` (centres undefined), the Activity entry in [2] is “Not Active”; in data set [4] it was “Not Active”; in data set [6], 40.3%. In data set [3], the inhibition stood at 6%. Also, the inhibition at 72 h, 10 µM in [8] came to 38%. In [5], the concentration for a half-maximal effect (EC50) was greater than 250 µM. Besides, in data set [7], the peroxidation % came out at 67.5%.

Consider `O=C1/C(=C/c2ccc(O)c(O)c2)C(c2ccc(O)c(O)c2)n2cccc21` (centres undefined), for which the Activity result in data set [2] is recorded as “Active”; in [4], “Active”; in data set [6] it was 47.1%. Also, in data set [9], the Kd worked out at 19.9 µM. Further, the half-life at 20 µM in data set [10] was 6.4 h. The logKa in data set [11] worked out at 4.7. Besides, in data set [3], the inhibition turned out to be 27%. Besides, the inhibition at 72 h, 10 µM in data set [8] came out at 0%. Further, the half-maximal effective concentration (EC50) in [5] worked out at 9.6 µM. Moreover, the peroxidation % in [7] was 47%.
